Key:
[1] = target: T1, 5-hydroxytryptamine receptor 1A (Homo sapiens, UniProt P08908); assay: Displacement of [3H]8-OH-DPAT from 5-HT1A receptor after 1.5 hrs by scintillation counting
T1 sequence (P08908 whole entry): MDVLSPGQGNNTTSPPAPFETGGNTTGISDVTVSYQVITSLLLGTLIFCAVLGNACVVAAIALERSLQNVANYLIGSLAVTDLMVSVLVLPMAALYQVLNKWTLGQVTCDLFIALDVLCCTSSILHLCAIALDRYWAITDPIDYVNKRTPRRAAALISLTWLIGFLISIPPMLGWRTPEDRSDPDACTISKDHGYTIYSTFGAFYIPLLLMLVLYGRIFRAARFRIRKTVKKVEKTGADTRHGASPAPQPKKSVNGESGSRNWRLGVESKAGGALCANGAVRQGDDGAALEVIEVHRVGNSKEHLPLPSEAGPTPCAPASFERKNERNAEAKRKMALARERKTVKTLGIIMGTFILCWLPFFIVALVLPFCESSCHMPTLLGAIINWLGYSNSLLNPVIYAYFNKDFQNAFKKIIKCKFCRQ

[2] = target: 5-hydroxytryptamine receptor 2B (Homo sapiens, UniProt P41595); assay: Displacement of [3H]LSD from 5-HT2B receptor after 1.5 hrs by scintillation counting
[3] = target: 5-hydroxytryptamine receptor 1D (Homo sapiens, UniProt P28221); assay: Displacement of [3H]5-carboximidotryptamine from 5-HT1D receptor after 1.5 hrs by scintillation counting
[4] = target: 5-hydroxytryptamine receptor 5A (Homo sapiens, UniProt P47898); assay: Displacement of [3H]LSD from 5-HT5A receptor after 1.5 hrs by scintillation counting
[5] = target: T2, Muscarinic acetylcholine receptor M5 (Homo sapiens, UniProt P08912); assay: Displacement of [3H]QNB from muscarinic acetylcholine M5 receptor after 1.5 hrs by scintillation counting
T2 sequence (P08912 whole entry): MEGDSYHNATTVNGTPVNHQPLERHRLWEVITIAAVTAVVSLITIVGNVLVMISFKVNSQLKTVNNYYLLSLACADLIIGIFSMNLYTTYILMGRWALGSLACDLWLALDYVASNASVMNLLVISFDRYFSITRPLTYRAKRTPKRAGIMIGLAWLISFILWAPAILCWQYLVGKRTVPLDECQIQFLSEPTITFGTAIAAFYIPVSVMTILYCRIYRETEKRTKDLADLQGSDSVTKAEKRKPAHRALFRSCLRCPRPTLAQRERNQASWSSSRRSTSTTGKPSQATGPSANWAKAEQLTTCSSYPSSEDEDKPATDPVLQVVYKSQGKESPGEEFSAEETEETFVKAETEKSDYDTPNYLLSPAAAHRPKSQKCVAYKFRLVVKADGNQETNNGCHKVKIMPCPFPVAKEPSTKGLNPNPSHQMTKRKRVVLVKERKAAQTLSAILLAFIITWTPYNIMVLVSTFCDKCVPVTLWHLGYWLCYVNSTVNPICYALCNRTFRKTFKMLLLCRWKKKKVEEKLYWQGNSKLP

D(1B) dopamine receptor = D(1B) dopamine receptor (Homo sapiens, UniProt P21918); assay: Displacement of [3H][…] from dopamine D5 receptor after 1.5 hrs by scintillation counting
A549 = assay: Cytotoxicity against human A549 cells after 72 hrs; assay type: cell-based
Procedure, shortened: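 A549 cells at 12,000 per well in DMEM F12 (no HEPES or phenol red) with 2% FBS and 1% penicillin–streptomycin, preincubated 24 h at 37 °C, 5% CO2. Compounds then added, 72 h incubation. Viability by MTS-type tetrazolium reagent, 1 h at 37 °C, absorbance at 490 nm. IC50 determined.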

[6] = target: Sodium-dependent dopamine transporter (Homo sapiens, UniProt Q01959); assay: Displacement of [3H]WIN35428 from DAT after 1.5 hrs by scintillation counting
[7] = target: 5-hydroxytryptamine receptor 7 (Homo sapiens, UniProt P34969); assay: Displacement of [3H]LSD from 5-HT7 receptor after 1.5 hrs by scintillation counting
[8] = target: T3, 5-hydroxytryptamine receptor 2C (Homo sapiens, UniProt P28335); assay: Displacement of [3H]mesulergine from 5-HT2C receptor after 1.5 hrs by scintillation counting
T3 sequence (P28335 whole entry): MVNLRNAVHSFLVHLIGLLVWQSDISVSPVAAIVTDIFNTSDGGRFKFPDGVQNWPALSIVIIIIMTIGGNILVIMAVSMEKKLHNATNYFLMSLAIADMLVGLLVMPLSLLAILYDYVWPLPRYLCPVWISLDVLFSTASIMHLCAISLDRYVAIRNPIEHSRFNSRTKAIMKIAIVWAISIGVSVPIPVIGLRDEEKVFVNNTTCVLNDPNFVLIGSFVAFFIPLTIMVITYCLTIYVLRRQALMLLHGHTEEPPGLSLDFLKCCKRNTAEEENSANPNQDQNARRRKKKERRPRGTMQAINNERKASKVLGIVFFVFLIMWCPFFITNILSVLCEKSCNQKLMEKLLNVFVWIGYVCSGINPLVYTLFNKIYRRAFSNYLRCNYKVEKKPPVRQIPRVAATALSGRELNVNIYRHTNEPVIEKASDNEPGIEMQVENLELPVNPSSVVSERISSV

Plasmodium falciparum = assay: Antimalarial activity against transgenic Plasmodium falciparum 3D7 infected in human A positive erythrocytes after 72 hrs by luciferase reporter gene assay; assay type: functional, organism-based; settings: 3D7, 72 h
Procedure, shortened: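 Luciferase-expressing P. falciparum 3D7 kept in RPMI 1640 without phenol red, 10% heat-inactivated A+ human plasma, 4% washed A+ erythrocytes, 90% N2/5% O2/5% CO2, 37 °C. Ring-stage cultures (>70% rings) diluted to 0.5% parasitemia, 1.5% hematocrit. Eleven-point duplicate twofold series, final 100 to 0.098 µg/mL. Incubated 72 h, frozen at −20 °C, lysed, luminescence read (5 s integration). IC50 by nonlinear regression.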

[9] = target: Cyclin-dependent kinase 5 (Homo sapiens, UniProt Q00535); assay: Inhibition of CDK5
HT-29 = assay: Cytotoxicity against human HT-29 cells; assay type: cell-based
[10] = target: Cyclin-dependent kinase 2/cyclin A (Homo sapiens, UniProt P24941); assay: Inhibition of human recombinant CDK2/cyclin A expressed in insect cells assessed as histone phosphorylation using [33P]gamma-ATP after 30 mins by scintillation counting
SH-SY5Y = assay: Cytotoxicity against human SH-SY5Y cells by MTS assay; assay type: cell-based
[11] = Inhibition of PKA
[12] = Cytotoxicity against mouse LMM3 cells; assay type: cell-based
[13] = Inhibition of pig brain CK1delta/epsilon assessed as RRKHAAIGSpAYSITA phosphorylation using [33P]gamma-ATP after 30 mins by scintillation counting; parameters: species or system Sus scrofa
CDK9/cyclin T1 = CDK9/cyclin T1 (Homo sapiens, UniProt P50750); assay: Inhibition of human recombinant CDK9/cyclin T expressed in insect cells assessed as pRB fragment (773 to 928) phosphorylation using [33P]gamma-ATP after 30 mins by scintillation counting
HEp-2 = assay: Cytotoxicity against human Hep2 cells; assay type: cell-based
[14] = Inhibition of PKG

Chain of 5-hydroxytryptamine receptor 1D (P28221 whole entry): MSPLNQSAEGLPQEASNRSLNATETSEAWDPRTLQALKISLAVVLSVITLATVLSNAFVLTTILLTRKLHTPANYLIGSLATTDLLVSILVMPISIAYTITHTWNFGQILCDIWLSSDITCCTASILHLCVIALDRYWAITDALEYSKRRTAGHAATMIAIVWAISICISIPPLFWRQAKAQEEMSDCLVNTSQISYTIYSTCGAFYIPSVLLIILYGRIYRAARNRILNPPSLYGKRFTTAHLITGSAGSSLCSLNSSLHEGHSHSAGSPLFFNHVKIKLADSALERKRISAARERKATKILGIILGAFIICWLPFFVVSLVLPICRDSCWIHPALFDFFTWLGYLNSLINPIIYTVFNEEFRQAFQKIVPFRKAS
Chain of 5-hydroxytryptamine receptor 7 (P34969 whole entry): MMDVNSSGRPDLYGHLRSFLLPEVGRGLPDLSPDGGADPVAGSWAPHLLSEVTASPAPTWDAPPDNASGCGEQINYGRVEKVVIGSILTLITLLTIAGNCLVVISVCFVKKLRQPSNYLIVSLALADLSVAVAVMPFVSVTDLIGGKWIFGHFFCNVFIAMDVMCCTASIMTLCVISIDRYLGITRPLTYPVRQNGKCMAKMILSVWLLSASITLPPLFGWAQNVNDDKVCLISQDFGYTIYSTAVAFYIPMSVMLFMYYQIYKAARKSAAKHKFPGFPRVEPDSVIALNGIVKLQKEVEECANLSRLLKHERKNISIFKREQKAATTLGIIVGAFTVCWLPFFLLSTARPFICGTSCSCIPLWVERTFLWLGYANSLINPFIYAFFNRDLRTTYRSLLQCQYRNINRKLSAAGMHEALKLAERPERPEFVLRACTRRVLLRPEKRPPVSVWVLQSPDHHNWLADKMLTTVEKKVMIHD
Chain of D(1B) dopamine receptor (P21918 whole entry): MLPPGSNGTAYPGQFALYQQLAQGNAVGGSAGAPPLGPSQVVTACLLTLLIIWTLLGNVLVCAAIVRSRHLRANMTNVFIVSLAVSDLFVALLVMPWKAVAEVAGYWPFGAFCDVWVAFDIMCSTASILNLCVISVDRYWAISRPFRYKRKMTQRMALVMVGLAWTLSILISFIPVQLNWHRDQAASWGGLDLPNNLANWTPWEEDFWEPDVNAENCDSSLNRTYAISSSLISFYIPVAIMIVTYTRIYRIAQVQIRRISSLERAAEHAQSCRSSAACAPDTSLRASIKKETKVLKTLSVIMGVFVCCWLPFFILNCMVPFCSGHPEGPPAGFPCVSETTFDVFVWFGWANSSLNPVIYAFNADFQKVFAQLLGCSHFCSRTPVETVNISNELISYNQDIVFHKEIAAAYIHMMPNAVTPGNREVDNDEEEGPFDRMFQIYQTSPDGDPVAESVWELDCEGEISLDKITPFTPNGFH
Chain of 5-hydroxytryptamine receptor 5A (P47898 whole entry): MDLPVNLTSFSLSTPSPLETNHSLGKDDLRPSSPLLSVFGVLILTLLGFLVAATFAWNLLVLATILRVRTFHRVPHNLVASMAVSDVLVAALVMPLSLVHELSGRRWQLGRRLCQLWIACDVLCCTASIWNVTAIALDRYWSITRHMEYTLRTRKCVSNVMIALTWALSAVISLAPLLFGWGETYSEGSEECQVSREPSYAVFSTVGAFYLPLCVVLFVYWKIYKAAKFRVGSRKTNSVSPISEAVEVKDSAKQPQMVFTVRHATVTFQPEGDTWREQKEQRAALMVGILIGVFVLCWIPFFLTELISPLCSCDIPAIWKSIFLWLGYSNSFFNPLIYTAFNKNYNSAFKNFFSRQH
Chain of 5-hydroxytryptamine receptor 2B (P41595 whole entry): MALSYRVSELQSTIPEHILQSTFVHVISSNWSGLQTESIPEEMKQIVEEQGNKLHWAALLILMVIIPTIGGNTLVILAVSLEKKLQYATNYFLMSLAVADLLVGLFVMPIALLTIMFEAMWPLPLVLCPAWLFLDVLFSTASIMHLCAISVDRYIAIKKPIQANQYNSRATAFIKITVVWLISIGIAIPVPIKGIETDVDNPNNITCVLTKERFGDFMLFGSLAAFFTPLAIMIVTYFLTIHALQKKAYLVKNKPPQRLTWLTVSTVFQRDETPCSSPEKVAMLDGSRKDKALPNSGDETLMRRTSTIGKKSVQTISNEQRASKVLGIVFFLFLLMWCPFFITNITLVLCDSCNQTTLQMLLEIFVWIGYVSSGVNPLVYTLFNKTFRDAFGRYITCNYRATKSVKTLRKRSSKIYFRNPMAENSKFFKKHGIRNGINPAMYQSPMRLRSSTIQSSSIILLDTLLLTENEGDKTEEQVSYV
Chain of Sodium-dependent dopamine transporter (Q01959 whole entry): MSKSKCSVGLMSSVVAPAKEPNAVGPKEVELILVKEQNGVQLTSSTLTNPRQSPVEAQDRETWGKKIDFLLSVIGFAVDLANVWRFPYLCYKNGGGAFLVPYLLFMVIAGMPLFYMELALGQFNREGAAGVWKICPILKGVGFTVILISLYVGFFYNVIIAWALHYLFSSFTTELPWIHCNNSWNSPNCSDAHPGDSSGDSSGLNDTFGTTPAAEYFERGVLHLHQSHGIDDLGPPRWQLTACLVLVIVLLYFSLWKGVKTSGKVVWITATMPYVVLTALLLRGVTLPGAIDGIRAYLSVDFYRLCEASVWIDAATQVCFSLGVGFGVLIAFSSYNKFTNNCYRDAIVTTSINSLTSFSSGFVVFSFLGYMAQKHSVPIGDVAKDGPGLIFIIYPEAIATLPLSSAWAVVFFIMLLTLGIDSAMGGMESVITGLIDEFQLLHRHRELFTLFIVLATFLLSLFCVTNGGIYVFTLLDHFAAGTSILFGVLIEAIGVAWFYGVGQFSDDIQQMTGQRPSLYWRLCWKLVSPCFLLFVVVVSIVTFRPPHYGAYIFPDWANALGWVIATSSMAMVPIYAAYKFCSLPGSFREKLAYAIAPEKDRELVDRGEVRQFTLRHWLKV
Chain of Cyclin-dependent kinase 5 (Q00535 whole entry): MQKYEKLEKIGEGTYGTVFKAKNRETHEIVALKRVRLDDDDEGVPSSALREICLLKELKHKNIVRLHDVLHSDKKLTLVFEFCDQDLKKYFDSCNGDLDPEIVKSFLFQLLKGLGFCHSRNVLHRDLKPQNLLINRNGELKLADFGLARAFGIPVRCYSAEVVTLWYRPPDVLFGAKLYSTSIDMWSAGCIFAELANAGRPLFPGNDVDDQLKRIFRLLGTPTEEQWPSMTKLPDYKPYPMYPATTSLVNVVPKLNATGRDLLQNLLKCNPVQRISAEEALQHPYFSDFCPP
Chain of CDK9/cyclin T1 (O60563 whole entry, the tested form may be a part): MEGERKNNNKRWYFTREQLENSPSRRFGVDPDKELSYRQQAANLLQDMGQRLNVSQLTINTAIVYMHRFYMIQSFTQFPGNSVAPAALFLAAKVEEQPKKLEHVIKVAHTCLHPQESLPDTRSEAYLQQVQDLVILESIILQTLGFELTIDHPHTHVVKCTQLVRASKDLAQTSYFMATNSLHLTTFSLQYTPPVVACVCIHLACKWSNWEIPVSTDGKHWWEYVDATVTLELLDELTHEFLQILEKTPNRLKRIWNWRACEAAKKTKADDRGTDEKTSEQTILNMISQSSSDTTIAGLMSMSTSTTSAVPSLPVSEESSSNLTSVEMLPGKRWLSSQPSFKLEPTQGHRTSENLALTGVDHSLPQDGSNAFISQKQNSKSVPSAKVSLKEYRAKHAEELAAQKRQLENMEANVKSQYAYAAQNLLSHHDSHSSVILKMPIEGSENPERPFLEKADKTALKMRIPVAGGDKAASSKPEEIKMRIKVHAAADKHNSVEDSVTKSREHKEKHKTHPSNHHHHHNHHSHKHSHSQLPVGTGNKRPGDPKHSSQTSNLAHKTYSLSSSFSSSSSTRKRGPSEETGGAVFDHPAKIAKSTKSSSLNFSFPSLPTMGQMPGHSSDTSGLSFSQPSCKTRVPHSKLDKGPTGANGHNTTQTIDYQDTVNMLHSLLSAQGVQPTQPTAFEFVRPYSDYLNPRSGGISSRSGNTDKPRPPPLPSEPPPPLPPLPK
Chain of CDK9/cyclin T1 (P50750 whole entry, the tested form may be a part): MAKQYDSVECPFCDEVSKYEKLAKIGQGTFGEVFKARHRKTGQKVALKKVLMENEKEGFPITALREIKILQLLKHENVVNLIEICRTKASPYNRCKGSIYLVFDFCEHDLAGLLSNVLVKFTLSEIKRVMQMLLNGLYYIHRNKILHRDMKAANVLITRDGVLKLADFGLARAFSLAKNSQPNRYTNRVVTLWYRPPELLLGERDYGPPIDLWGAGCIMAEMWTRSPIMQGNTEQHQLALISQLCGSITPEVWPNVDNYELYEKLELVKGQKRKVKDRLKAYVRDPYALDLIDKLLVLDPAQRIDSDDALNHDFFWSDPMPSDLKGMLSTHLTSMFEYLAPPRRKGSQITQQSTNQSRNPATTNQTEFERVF

Structure (SMILES) | Ki [1] [µM] | Ki [2] [µM] | Ki [3] [µM] | IC50 [5] [µM] | Ki (D(1B) dopamine receptor) [µM] | IC50 (A549; Homo sapiens, A549, 72 h) [µM] | IC50 [6] [µM] | Ki [8] [µM] | IC50 (Plasmodium falciparum) [µM] | IC50 [1] [µM] | IC50 [2] [µM] | IC50 [4] [µM] | Ki [5] [µM] | IC50 [7] [µM] | IC50 [8] [µM] | other results
COc1cccc2[nH]cc(-c3ccnc(N)n3)c12 | 1.35 | 0.088 | > 10 | > 10 | > 10 | > 420 | > 10 | > 10 | 40 | – | – | – | – | – | – | Ki [4]: 1.53 µM; Ki [7]: 1.99 µM
Nc1nc(Cl)ncc1-c1c[nH]c2cccc(O)c12 | – | – | – | – | > 10 | > 256 | > 10 | – | > 38 | > 10 | > 10 | > 10 | 7.04 | > 10 | > 10 | IC50 [3]: > 10 µM
Nc1nccc(-c2c[nH]c3cccc(O)c23)n1 [MERIDIANIN A] | 0.684 | 0.15 | > 10 | – | > 10 | 15 | – | > 10 | 12 | – | – | > 10 | > 10 | > 10 | – | IC50 [9]: 3.5 µM; IC50 (HT-29): > 100 µM; IC50 [10]: 3.1 µM; IC50 (SH-SY5Y): > 30 µM; Ki [6]: 2.35 µM; IC50 [11]: 11 µM; IC50 [12]: > 100 µM; IC50 [13]: 1.1 µM; IC50 (CDK9/cyclin T1): 2.4 µM; IC50 (HEp-2): > 100 µM; IC50 [14]: 200 µM
CCN(CC)c1nccc(-c2c[nH]c3cc(Cl)ccc23)n1 [MERIDOQUIN] | – | – | – | – | – | > 333 | – | – | 200 | – | – | – | – | – | – | –
Nc1nc(Br)ncc1-c1c[nH]c2cccc(O)c12 [PSAMMOPEMMIN A] | – | – | > 10 | > 10 | > 10 | > 219 | > 10 | – | > 33 | > 10 | > 10 | > 10 | – | > 10 | > 10 | –
CC1=C[C@H]2O[C@@H]3C[C@H]4OC(=O)/C=C\C=C\[C@H]([C@@H](C)O)OCC/C(C)=C/C(=O)OC[C@@]2(CC1)[C@]4(C)[C@]31CO1 [RORIDIN E] | – | – | – | – | – | – | – | – | – | – | – | – | – | – | – | IC50 (A549; a549): < 9.7 µM

Source: ChEMBL document CHEMBL1828602, “CNS and antimalarial activity of synthetic meridianin and psammopemmin analogs” (Bioorg Med Chem, 2011)
